Hits are enriched below; roughly 4% of the tested compounds scored in any of these assays.
MT stabilize HCS – microtubule stabilizers in HeLa cells, primary screen, imaging, high-content imaging. HeLa tubulin immunostaining HCS, 24 h; share of cells brighter than vehicle mean+2SD. % tubulin-high responders, % at 10 µM. hit rate 0.83% among 200,000. AID 2205, 2009;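 active = plate Z-score above 3 for both tubulin-high and condensed-nucleus cell shares, with cell loss under 80%, at 10 µM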;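 note: anti alpha tubulin signal scored within the nucleus-defined area of each cell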
WT yeast gro inh – growth inhibition of WT strain, primary screen, mitochondrial fusion inhibitor project, WT and mutant strains, chemical genetic. mitochondrial fusion phenotypic screen. inhibition, % at 10 µM. hit rate 2.1% among 190,000. AID 1362, 2008; in the data active = inhibition above about 58%; tested in S. cerevisiae
KCC2 mod – KCC2 cotransporter modulators, thallium flux, primary screen, cell-based, HEK293 KCC2, FluoZin-2 fluorescence, MLSMR; Solute carrier family 12 member 5 (Homo sapiens), Q9H2X9; KCC2 cells, thallium flux FluoZin-2 fluorescence; B-score of Tl+ flux slope (higher = more flux/activation; lower = inhibition) at 10 µM; hit rate 2.2% among 190,000; AID 1456, 2008;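 active = thallium flux slope and its plate-corrected score both differing from the plate sample mean at a set confidence after two filtering rounds, in either direction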;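 note: slope of fluorescence scaled to starting intensity during 10 to 20 s after thallium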
Target sequence (Q9H2X9 whole entry, looked up): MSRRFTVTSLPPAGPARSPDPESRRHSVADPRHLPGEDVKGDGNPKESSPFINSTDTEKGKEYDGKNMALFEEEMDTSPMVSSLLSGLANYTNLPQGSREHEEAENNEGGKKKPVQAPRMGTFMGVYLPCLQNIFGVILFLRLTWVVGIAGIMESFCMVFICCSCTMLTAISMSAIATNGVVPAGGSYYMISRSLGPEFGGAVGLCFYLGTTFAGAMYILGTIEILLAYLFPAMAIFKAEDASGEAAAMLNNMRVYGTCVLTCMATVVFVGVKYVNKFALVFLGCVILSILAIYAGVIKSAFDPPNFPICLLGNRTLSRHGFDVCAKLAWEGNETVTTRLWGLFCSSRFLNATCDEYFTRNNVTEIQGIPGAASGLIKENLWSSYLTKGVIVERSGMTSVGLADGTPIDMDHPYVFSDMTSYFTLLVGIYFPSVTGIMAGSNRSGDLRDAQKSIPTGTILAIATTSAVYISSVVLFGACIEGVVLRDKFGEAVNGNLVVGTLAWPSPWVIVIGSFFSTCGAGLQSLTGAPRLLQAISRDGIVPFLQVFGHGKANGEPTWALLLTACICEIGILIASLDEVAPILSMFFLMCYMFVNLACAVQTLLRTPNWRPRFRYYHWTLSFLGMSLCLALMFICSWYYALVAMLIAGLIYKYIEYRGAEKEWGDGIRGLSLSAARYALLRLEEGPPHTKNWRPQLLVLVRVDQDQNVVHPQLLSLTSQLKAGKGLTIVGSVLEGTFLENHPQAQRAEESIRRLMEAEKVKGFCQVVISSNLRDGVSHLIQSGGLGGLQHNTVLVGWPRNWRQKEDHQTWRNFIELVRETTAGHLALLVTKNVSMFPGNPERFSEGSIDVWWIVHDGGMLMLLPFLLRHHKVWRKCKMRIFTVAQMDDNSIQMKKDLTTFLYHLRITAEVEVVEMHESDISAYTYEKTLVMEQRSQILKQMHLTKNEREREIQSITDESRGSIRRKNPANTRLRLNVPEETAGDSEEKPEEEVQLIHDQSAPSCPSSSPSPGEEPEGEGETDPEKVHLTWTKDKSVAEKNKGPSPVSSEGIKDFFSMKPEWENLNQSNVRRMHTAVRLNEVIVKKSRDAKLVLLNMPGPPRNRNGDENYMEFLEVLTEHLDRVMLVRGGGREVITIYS
Pf gamet viab – late stage P. falciparum gametocyte viability inhibitors, primary screen, ATP luminescence, HTS; P. falciparum stage V gametocytes, 24 h; inhibition, % at 10.9 µM; hit rate 0.065% among 150,000;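 active = inhibition above the mean plus 3 SD of compounds within the control limits, set per campaign, cut at about 38% in these data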
bCat nuc transl – modulators of beta-catenin nuclear translocation, primary screen, imaging, HeLa cells, immunofluorescence, high-content; nuclear translocation activity, % at 5 µM; hit rate 0.3% among 190,000; AID 1665, 2009;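 active = nuclear translocation activity above 50% at 5 µM, with a well cell count of 50 or more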;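 note: per-cell ratio of nuclear to cytoplasmic median beta-catenin stain intensity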
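Test system: human HeLa cells, endogenous beta-catenin. Times: 24 h compound exposure, 37°C. Measured by: beta-catenin immunofluorescence imaging with DAPI.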
A number is an active result; - = inactive; . = not tested or not shown.

SMILES | MT stabilize HCS | WT yeast gro inh | KCC2 mod | Pf gamet viab | bCat nuc transl
O=C(CN1CCN(CC(=O)Nc2ccccn2)CC1)Nc1ccccn1 | - | - | -4.3 | . | -
CC(=O)NC1=C(C#N)C(c2ccccc2)c2c(ccc3ccccc23)O1 (stereo unspecified) | 43 | - | - | . | 58
CCCOc1ccccc1C1CC(=O)Nc2cc3c(cc21)OCCO3 (stereo unspecified) | 13.4 | - | - | . | -
CC(=O)c1ccccc1NCC(=O)Nc1ccc(C)cc1 | - | - | - | - | -
CC1=CC(C)(C)N(S(=O)(=O)c2ccc(F)cc2)c2ccccc21 | 25.3 | - | - | . | -
CCOc1ccc(CN2CCN(CCCc3ccccc3)CC2CCO)cc1 (stereo unspecified) | . | . | . | - | .
COCCn1c(=O)[nH]c(=O)c2cc(C(=O)c3cc(Cl)ccc3O)cnc21 | - | 63 | - | . | -
CSc1ccc(/C=C(\C#N)C(=O)NC2CCCCC2C)cc1 (stereo unspecified) | - | - | - | - | -
Fc1ccccc1NC(=S)Nc1ccc(Br)cc1 | - | 62 | - | - | -
OCC1(Cc2cccc(C(F)(F)F)c2)CCN(Cc2cc(F)cc(F)c2)CC1 | - | 69 | - | - | -
O=C(c1ccccc1)c1cc([N+](=O)[O-])ccc1N1CCOCC1 | - | - | - | - | 177.9
O=[N+]([O-])c1ccc(/C=N/Nc2nc(N3CCCCC3)nc(N3CCCCC3)n2)o1 | - | 70 | - | - | -
NC(=O)C1CCN(c2nc(-c3ccc4c(c3)OCCO4)cs2)CC1 | . | . | . | - | .
O=C1CC(c2cccnc2)c2cc3c(cc2N1)OCO3 (stereo unspecified) | - | - | - | . | -
COc1cccc(C2=NOC(C(=O)NCc3ccccc3)C2)c1 (stereo unspecified) | 19 | - | - | . | 131
Cn1c(=O)n(Cc2ccco2)c(=N)c2c3c(sc21)CCC3 | - | - | - | . | -
O=C(c1cccs1)N1CCN(Cc2ccccc2[N+](=O)[O-])CC1 | - | - | - | - | -
C=C(C)C1Cc2c(C)nn(-c3nc(C)cc(C)n3)c2C1 (stereo unspecified) | - | 64 | - | . | -
Cc1c(N(C(=O)Nc2ccccc2)C2=NCC(C)S2)c(=O)n(-c2ccccc2)n1C (stereo unspecified) | - | 82.1 | - | . | -
O=C(CCN1C(=O)/C(=C/c2cccs2)SC1=S)NC1=NCCS1 | - | 72.4 | - | - | -
Cc1cc([N+](=O)[O-])ccc1NC(=S)NC(=O)Cc1ccccc1 | - | - | 8.51 | - | -
O=C(O)C1CCN(Cc2cccnc2)CC1 | - | - | - | - | -
CCC(CC)C1C(C#N)=C(N)Oc2n[nH]c(-c3ccccc3)c21 (stereo unspecified) | - | - | . | . | -
O=C(c1ccc(Cl)cc1)C1CCN(C(=O)c2ccc(F)cc2)CC1 | . | . | . | - | .
COc1ccc(-c2nc3ccccn3c2NC2CCCCC2)cc1SC1CCCCC1 | . | . | . | - | .
SMILES | MT stabilize HCS | WT yeast gro inh | KCC2 mod | Pf gamet viab | bCat nuc transl
COc1ccccc1OCC(=O)N(Cc1nc(-c2ccccc2)no1)C1CCCCC1 | - | 60.9 | - | - | .
COc1cccc(NC2=Nc3cccc4cccc2c34)c1 | - | - | - | . | -
CCOc1ccccc1N1CCN(C(=S)NC(=O)C23CC4CC(CC(C4)C2)C3)CC1 | - | 59 | 4.7 | . | -
C=CCNCCCOc1ccc(Cl)cc1C(C)(C)C | - | 75 | - | - | -
CCN(CC)CC(=O)Nc1c(C#N)cnn1-c1ccccc1 | . | . | - | - | -
Cc1ccc(C2CC(C(F)F)n3ncc(C(=O)Nc4cnn(Cc5ccccc5C)c4)c3N2)cc1 (stereo unspecified) | 28 | - | - | . | -
CCCCNC(=S)Nc1ccccc1Cc1ccccc1 | - | 73 | - | - | -
CCC(C)c1ccc(NC(=S)NCc2ccccc2OC)cc1 (stereo unspecified) | - | 77 | - | - | -
CC(C)c1ccc(C2C3=C(COC3=O)Nc3cc4c(cc32)OCO4)cc1 (stereo unspecified) | - | - | - | . | 74
COc1ccc(OCC(=O)NNC(=O)C(=O)Nc2ccc(C)cc2)cc1 | - | - | 22 | - | .
c1ccc(OCCCCn2cnc3ccccc32)cc1 | - | - | - | . | .
Cc1ccccc1NS(=O)(=O)c1ccc(N2CCCC2=O)cc1 | 37 | - | - | - | 100
CCN(CCCNC(=O)CN(C)S(=O)(=O)c1ccc2c(c1)CCC(=O)N2)c1cccc(C)c1 | - | - | . | - | -
COCCCN=C1NN=C(c2cc(C)n(Cc3ccccc3Cl)c2C)CS1 | 14.6 | - | - | - | 75.6
O=C(c1ccc(Cn2c(=S)[nH]c3cc4c(cc3c2=O)OCO4)cc1)N1CCN(c2ncccn2)CC1 | - | - | - | . | -
Cc1ccc(CCC(=O)Nc2ccc([N+](=O)[O-])cc2)o1 | . | . | . | - | .
Cc1cccc(OCC(=O)Nc2nc3ccc([N+](=O)[O-])cc3s2)c1C | - | 65 | . | . | -
CC1=CC(c2ccc(Cl)cc2)n2nc(NC(=O)CCC(=O)O)nc2N1 (stereo unspecified) | . | . | . | - | -
COCCNc1nnc(SCC(=O)c2c[nH]c3ccccc23)s1 | - | - | - | - | -
CN(C)C(CNC(=O)c1ccc(S(=O)(=O)N(C)C)cc1)Cc1ccccc1 (stereo unspecified) | - | - | - | - | -
Cc1cccc(C(=O)NCC(=O)N2CC(=O)Nc3ccccc32)c1 | - | - | - | - | -
Cc1cc(C)c(Cn2cnc(-c3ccc([N+](=O)[O-])cc3)c2)c(C)c1 | - | 60.1 | . | - | -
O=c1c2c3c(sc2n(CCN2CCOCC2)c(=O)n1C1CCCCC1)CCCCC3 | . | . | . | - | .
O=C(Nc1nc(COc2ccccc2)cs1)C12CC3CC(CC(C3)C1)C2 | - | 59 | - | - | .
C/C(=N\NC(=O)c1nc2ccccn2c1C)c1ccco1 | - | - | - | - | -
SMILES | MT stabilize HCS | WT yeast gro inh | KCC2 mod | Pf gamet viab | bCat nuc transl
Cc1cc(-c2sccc2Br)nc(-n2cccc2)n1 | - | 69 | - | - | -
Cc1ccccc1CSc1nnc(-c2ccncc2)o1 | - | - | - | - | -
CCOn1c(=O)c(-c2cccs2)[n+]([O-])c2ccccc21 | - | - | 3.8 | . | -
Cc1nc(NC(=O)COC(=O)CCS(=O)(=O)c2ccccc2Cl)c(Cl)cc1Cl | - | 61 | - | . | -
Cc1ccc(CNCC(O)(c2ccccc2)c2ccc(Cl)cc2)cc1 (stereo unspecified) | - | 69.1 | - | - | -
NC(=O)c1cccnc1OCC(F)(F)F | . | . | - | - | -
CC(=O)N(CN1C(=O)CCC1=O)c1cccc(Cl)c1 | - | - | - | - | -
COc1ccc(/C=C(\C#N)C(=O)NCCc2ccccc2)cc1OCc1ccccc1 | - | - | - | - | -
C#CCn1cnc2c(cnn2-c2ccc(C)c(C)c2)c1=O | - | 60 | . | . | -
O=C(NCCc1nnc2ccc(NCc3cccnc3)nn12)c1ccccc1F | - | - | - | - | -
C#CC[N+](C)(C)CCCCCCCC | - | - | - | . | -

Screens as filed in PubChem.
